# An excerpt weighted towards active compounds, which were near 4.9% of everything screened.
# APP 5'UTR act = activators of APP 5'UTR luciferase reporter, primary screen, SH-SY5Y cells. SH-SY5Y APP 5'UTR luciferase reporter, luminescence; zero percent = DMSO vehicle wells. activation, % at 2 µM. hit rate 1% among 190,000;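 active = activation above a set limit, based on mean plus 3 SD of controls, cut at about 140% in these data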
# STAT3 act-1 = IL-6 driven STAT3 reporter potentiators, primary screen, U3A cells, luciferase, luminescence, MLSCN library; activation (% of control), % at 5.6 µM; IL-6 STAT3-luciferase reporter; 100% = signal with IL-6 EC80 alone; hit rate 0.91% among 190,000;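 active = activation above the screen-wide mean of compound activation plus 3 SD, cut at about 130% in these data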;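 also: 0% = background luminescence of wells with medium and substrate only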
#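 Material: human STAT1-deficient U3A cells with stable STAT3-luciferase reporter / Probe or stimulus: IL-6 stimulus at 33 ng/mL final / Schedule: 1 h compound pre-exposure, 6 h IL-6 stimulation, 37 °C / Technique: luminescence / Read-out basis: percent of IL-6-only median luminescence / Control set: IL-6-only high control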
# NF-kB expr up = activators of NF-kB expression in neurons, primary screen, cell-based, HTS; fold change at 12.5 µM; hit rate 1.6% among 190,000; human neuronal cells, NF-kB reporter expression; active compounds read high; in the data active = fold change above about 3.3
# STAT1 inh = STAT1 signaling inhibitors, primary screen, cell-based, HTS, luciferase reporter; NIH 3T3 STAT1-luciferase reporter, IFN-gamma, luminescence; inhibition, % at 5.5 µM; hit rate 0.35% among 200,000;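 active = inhibition above a set limit, the mean inhibition across all tested compounds plus 3 SD, cut at about 34% in these data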;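 also: 0% = IFN-gamma with DMSO and 100% = IFN-gamma with 300 µM nifuroxazide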
# STAT3 inh-1 = IL-6 driven STAT3 reporter inhibitors, primary screen, U3A cells, luciferase, luminescence, MLSCN library. IL-6 STAT3-luciferase reporter; host cell line lacks STAT1. inhibition, % at 5.5 µM. hit rate 0.89% among 190,000;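 active = inhibition above the mean inhibition across all screened compounds plus 3 SD, cut at about 44% in these data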;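 also: 0% = DMSO only wells and 100% = 100 µM nifuroxazide control wells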
# STAT1 act-1 = STAT1 signaling activators, primary screen, cell-based, HTS, luciferase reporter; NIH 3T3 STAT1-luciferase reporter, IFN-gamma, luminescence; 100% = IFN-gamma alone, no compound; activation (% of control), % at 5.5 µM; hit rate 2.6% among 200,000; AID 932, 2007;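 active = activation above the screen-wide mean activation plus 3 SD, cut at about 130% in these data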;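 also: raw ratio to IFN-gamma control signal so 100% means no change and 0% no light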
# STAT3 inh-2 = STAT3 reporter inhibitors, retest of hits, confirmation, U3A cells, luciferase, luminescence; shares compounds with STAT3 inh-1; IL-6 STAT3 luciferase reporter; cell line lacks STAT1; inhibition, % at 5.7 µM; hit rate 45% among 1,200;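 active = inhibition above the hit cutoff computed for the primary STAT3 screen, cut at about 44% in these data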;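 also: 0% = IL-6 plus DMSO and 100% = IL-6 plus nifuroxazide control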
# NFkB inh 2 = NF-kB reporter inhibitors in human cells, confirmation, counter-screen for STAT3 inhibitor project, cell-based, HEK293T, luciferase, TNF-alpha stimulus; shares compounds with STAT3 inh-1; TNF-alpha induced; inhibition, % at 5.7 µM; hit rate 36% among 1,200;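 active = inhibition above the mean of solvent-only control wells plus 3 SD, cutoff set per campaign, cut at about 13% in these data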;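 also: 0% = TNF-alpha with DMSO and 100% = TNF-alpha with MG high control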
# STAT1 inh STAT3c = STAT1 reporter inhibitors, IFN-gamma induced, confirmation, counter-screen for STAT3 inhibitor project, cell-based, NIH 3T3, luciferase luminescence | shares compounds with STAT3 inh-1 | NIH 3T3 STAT1-luciferase reporter | inhibition, % at 5.7 µM | hit rate 27% among 1,200;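 active = inhibition above the mean plus 3 SD of solvent-only control wells, limit set per screening run, cut at about 16% in these data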;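 also: 0% = DMSO with IFN-gamma and 100% = nifuroxazide control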
# STAT3 act-2 = STAT3 reporter potentiators, retest of hits, confirmation, U3A cells, luciferase, luminescence | shares compounds with STAT3 act-1 | IL-6 potentiation; U3A cells lack STAT1; 100 means same as IL-6 alone | potentiation (% of control), % at 5.7 µM | hit rate 64% among 1,200 | AID 1267, 2008;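 active = percent activation of the STAT3 luciferase reporter above a set limit taken from the earlier primary screen, cut at about 130% in these data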;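 also: 0% = background signal of medium plus substrate and 100% = median of IL-6 with DMSO wells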
# NFkB act 2 = NF-kB reporter activators in human cells, counter-screen for STAT3 activator project; NF-kappaB reporter activation; shares compounds with STAT3 act-1; activation (% of control), % at 5.7 µM; AID 1309, 2008; hit rate 11% among 1,200; in the data active = activation above about 120%;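 also: reporter induced by TNF-alpha stimulation; 100% = median of stimulated DMSO wells and 0% = no signal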
# STAT1 act-2 = STAT1 reporter activators, IFN-gamma induced, counter-screen for STAT3 activator project, cell-based, NIH 3T3, luciferase luminescence | shares compounds with STAT3 act-1 | activation (% of control), % at 5.7 µM | NIH 3T3 STAT1-luciferase reporter | hit rate 13% among 1,200;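 active = activation above the solvent-only control well mean plus 3 SD, set per screening run, cut at about 120% in these data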;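 also: 100% = IFN-gamma with DMSO median signal so 100% means no change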
# The depositor's hits bear a star.
SMILES,APP 5'UTR act,STAT3 act-1,NF-kB expr up,STAT1 inh,STAT3 inh-1,STAT1 act-1,others
CC/C(=N\N1CCCCCC1)c1c(O)n(-c2ccc(C)cc2)c(=O)[nH]c1=O,9.3,90.6,0.91,-2.8,7.3,102.6,
CCCCn1c(C)c(C(=O)O)c2cc(OC)ccc21,14.5,59.8,1.06,1.3,52.3*,98.8,STAT3 inh-2=35.2;NFkB inh 2=-8.7;STAT1 inh STAT3c=-18.2
CNC(=O)Oc1cccc(-c2cn3cc(Cl)ccc3n2)c1,170.1*,20.7,8.18*,-19.6,92.4*,117.3,STAT3 inh-2=81.5*;NFkB inh 2=8.7;STAT1 inh STAT3c=-20.3
COc1cccc(C2C([N+](=O)[O-])=C(N)Oc3c2c(=O)oc2ccccc32)c1 (stereo not given),7.6,109.6,0.91,2.5,-4.9,97.8,
c1ccc2[nH]c(CCNC3CCCCC3)nc2c1,1.7,137.4*,1.31,0.2,-38.1,99.8,STAT3 act-2=116.2;NFkB act 2=105.9;STAT1 act-2=101.5
COc1ccc(N/N=C/c2c(O)n(-c3ccc(C)c(C)c3)c(=O)[nH]c2=O)cc1,-0.3,60.5,1.66,17.3,47.5*,83.9,STAT3 inh-2=15.5;NFkB inh 2=-0.7;STAT1 inh STAT3c=5.2
COc1ccc(N/N=C/c2c(O)n(-c3cccc(C)c3)c(=O)[nH]c2=O)cc1,18.5,89.2,1.26,27.7,16.7,73.1,
C=CCN(CC=C)Cc1c[nH]c2ccccc12,12.1,146.7*,1.22,0.1,-46.4,99.9,STAT3 act-2=133.7*;NFkB act 2=106.7;STAT1 act-2=84.2
COc1ccc(/C=C2/C(=O)NC(=O)N(Cc3ccco3)C2=O)cc1,4.5,102.9,1.02,3.8,2.0,95.2,
CC1CCC[C@H](O)CCCCCc2cc(O)cc(O)c2C(=O)O1 (stereo not given in full),-4.0,88.5,1.04,4.4,15.3,96.0,
O/N=C/c1c[nH]c2ccccc12,-4.5,126.7,1.13,2.0,-27.2,98.2,
COc1ccc(-c2nc3ccccc3c(=O)n2-c2ccc(OC)cc2)cc1,10.1,100.6,0.91,7.5,2.8,91.2,
CCn1nc(-c2ccccc2)nc2c(=O)n(C)c(=O)nc1-2,-3.8,51.7,0.98,-4.6,62.1*,105.5,STAT3 inh-2=74.5*;NFkB inh 2=48.9*;STAT1 inh STAT3c=41.1*
CC(=Nc1c(C)n(C)n(-c2ccccc2)c1=O)c1c(O)n(Cc2ccccc2)c(=O)[nH]c1=O,18.1,155.6*,0.99,-4.0,-57.4,103.6,STAT3 act-2=128.0;NFkB act 2=107.2;STAT1 act-2=105.5
Cc1ccc(-c2nc(N(C)C3CCN(C)CC3)c3ccccc3n2)cc1,0.6,172.2*,0.97,1.2,-76.0,98.9,STAT3 act-2=154.5*;NFkB act 2=98.6;STAT1 act-2=97.2
C[C@H]1CCC[C@H](O)CCCCCc2cc(O)cc(O)c2C(=O)O1,-0.3,77.1,1.07,1.5,28.4,98.6,
C[C@H]1CCC/C=C/C2C[C@H](O)CC2[C@H](O)/C=C/C(=O)O1 (stereo not given in full),-91.4,19.5,0.52,45.7*,93.3*,58.5,
Clc1ccc(C2NCCc3[nH]cnc32)cc1 (stereo not given),-7.2,80.6,0.95,12.3,26.2,88.9,
CCCC(C)C1(CC)C(=O)NC(=O)N=C1N (stereo not given),-0.5,90.6,0.96,1.5,14.2,98.7,
Cc1ccc(N2C(=O)NC(=O)C(CCc3ccccn3)(Cc3ccc(F)cc3)C2=O)cc1 (stereo not given),3.3,118.2,1.16,-2.6,-14.5,102.3,
C[C@H]1CCC[C@@H](O)CCC/C=C/c2cc(O)cc(O)c2C(=O)O1,-3.1,53.7,1.28,-8.7,59.8*,107.9,STAT3 inh-2=47.6*;NFkB inh 2=9.3;STAT1 inh STAT3c=-0.5
O=C(Nc1ccncc1)c1cccn(Cc2ccccc2)c1=O,10.3,39.7,0.95,12.2,78.9*,86.8,STAT3 inh-2=74.2*;NFkB inh 2=16.8*;STAT1 inh STAT3c=9.3
c1ccc2c(CCNC3CCCCC3)c[nH]c2c1,8.6,97.9,1.16,7.0,4.7,93.4,
CN(C)c1nc(OCCNC(=O)COc2ccc(Cl)cc2Cl)nc(N2CCCCC2)n1,55.1,105.3,1.09,-0.2,-4.5,100.2,
Cc1nn(Cc2ccccc2)c(C)c1C(=O)OCC(=O)Nc1ccccc1SCC#N,16.7,137.8*,1.15,10.9,-34.0,90.0,STAT3 act-2=117.7;NFkB act 2=106.4;STAT1 act-2=91.0
Cn1cccc1/C=C1\C(=O)NC(=O)N(Cc2ccco2)C1=O,5.9,145.9*,1.83,-15.4,-44.5,112.0,STAT3 act-2=118.5;NFkB act 2=109.5;STAT1 act-2=103.5
COc1cccc(-n2c(O)c(C=NCCN3CCOCC3)c(=O)[nH]c2=O)c1,-2.8,103.8,1.21,-3.2,-1.7,103.0,

# Screens: PubChem BioAssay, several laboratories
